Only some compounds are listed: those with a hit (about 2.8% of all), similar ones and a draw of the others.
p47phox inh = inhibitors of human p47phox binding. P14598. p47phox/p22phox peptide binding, fluorescence polarization, 2 h. inhibition, % at 24.7 µM. hit rate 0.53% among 220,000. AID 1274;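 note: 0% = p47phox with labelled peptide and 100% = labelled peptide alone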
eIF4E-4G inh = blocks eIF4E binding to eIF4G; P63073+Q04637; TR-FRET eIF4E-eIF4GI(517-606) binding, 2 h; inhibition, % at 21.7 µM; hit rate 0.37% among 220,000; AID 782;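 note: 0% = full FRET control wells and 100% = background wells lacking eIF4GI fragment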
14-3-3 Bad inh = disrupts binding of bovine 14-3-3 zeta to phospho-Bad peptide | P63103 | TR-FRET 14-3-3zeta/Dy647-pBad peptide displacement, 1 h | inhibition, % at 21.7 µM | hit rate 0.71% among 220,000 | AID 781;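 active = inhibition above about 70%, limit read from the data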;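 note: 0% = full 14-3-3 plus peptide FRET controls and 100% = background without 14-3-3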
Wee1 stabilizer = human Wee1 degradation inhibition, primary screen | AID 1321 | reporter increase, % at 5 µM | HeLa Luc-Wee1K328M stability, luciferase luminescence; 100% = proteasome inhibitor MG132 effect | hit rate 1.2% among 220,000;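 active = activation above the mean of all tested compounds plus 3 SD, set per screening run, cut at about 8.8% in these data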;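 note: cells exposed to compound for 20 h before luminescence read; 0% = DMSO alone and 100% = MG132 at 30 µM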
RBBP9 inhibitor = inhibitors of human serine hydrolase RBBP9; O75884; recombinant RBBP9, FP-Rh probe fluorescence polarization; inhibition, % at 7.94 µM; hit rate 0.2% among 220,000; AID 1515;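 active = inhibition above the campaign mean of all tested compounds plus 3 SD, cut at about 14% in these data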;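 note: plate controls were DMSO wells with RBBP9 for no effect and wells lacking RBBP9 protein for full effect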
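System: RBBP9 protein | Quantity: 2.5 µM RBBP9 dispensing solution, before mixing | Reagent: FP-Rh probe, 375 nM dispensing solution | Timing: Enzyme-compound preincubation 30 min, then probe labeling 45 min, 25 °C | Measured by: Fluorescence polarization | Read-out: % inhibition | Replication: One well per compound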
* hit, by the source's call; . = no result shown; + = active, no number; [ ] = dose if it differs, or a comment.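 Rule for the calls, unless noted: active = inhibition above about 30% (limit read from the data); inactive = the rest.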

SMILES | p47phox inh | eIF4E-4G inh | 14-3-3 Bad inh | Wee1 stabilizer | RBBP9 inhibitor
CCc1cccc(NS(=O)(=O)c2ccc3c(c2)oc(=O)n3C)c1 | 40* | 2 | 2 | -2 | 5
CCOC(=O)COc1cccc2c(=O)n(CC(=O)NCc3ccc4c(c3)OCO4)ccc12 | 1 | 3 | -13 | 9.6* | -5
O=C(COC(=O)CN1C(=O)c2cccc([N+](=O)[O-])c2C1=O)NC1CCS(=O)(=O)C1 (stereo unspecified) | -1 | -1 | 2 | -2 | -3
COc1ccc(NC(=O)CSc2nnc(Cn3nnc4ccccc43)n2C)cc1 | 10 | -4 | -6 | -2 | 4
Cc1cccc(/C(N)=N/OC(=O)C23CC4CC(CC(C4)C2)C3)c1 | -2 | 5 | -5 | -3 | -4
CCN(CC(=O)NC1CCS(=O)(=O)C1)S(=O)(=O)c1cccc(C(C)=O)c1 (stereo unspecified) | 43* | -1 | 0 | -2 | 1
CCOC(=O)c1c(C)[nH]c(C(=O)CN2CCN(CC)CC2)c1C | 0 | 54* | 31 | 1 | -11
CC(C)c1ccc(OC(=O)NCCO)cc1 | 41* | -16 | -4 | -3 | 6
CCOC(=O)c1c(C)[nH]c(C(=O)COC(=O)c2cnc(C)cn2)c1C | -9 | 1 | 80* | -3 | -2
COc1cc(C(=O)Nc2cc(-c3cn4cccnc4n3)ccc2C)cc(OC)c1OC | 4 | 1 | -11 | 4 | -12
CC(C)n1c(=O)[nH][nH]c1=S | 43* | 28 | -2 | 0 | -7
Cc1ccccc1C(=O)Nc1nncs1 | 3 | 7 | -8 | -3 | -9
Cc1c[nH]c(=O)c([N+](=O)[O-])c1 | -13 | 0 | -1 | -2 | -4
c1ccc(Nc2ncnc3c2oc2ccccc23)cc1 | -8 | 3 | 71* | -1 | 1
CCCNS(=O)(=O)c1ccc(OC)c(Cl)c1Cl | 30* | 2 | -3 | -1 | -2
CC(C)(C)NC(=O)c1ccc2nsnc2c1 | -11 | 5 | 90*[fluorescence artefact?] | -1 | -4
C[C@@H]1CC=C[C@H]2[C@H]1C(=O)N(Cc1ccccc1)[C@H]2c1cccc([N+](=O)[O-])c1 | 4 | 0 | 3 | . | .
O=C(O)CCC(=O)Nc1ccc(Sc2ccc([N+](=O)[O-])cc2)cc1 | -3 | 1 | -13 | -3 | 8
Cc1ccc([N+](=O)[O-])cc1N=Nc1c(-c2ccc([N+](=O)[O-])cc2)[nH]n(C(N)=S)c1=O | 4 | 18 | 43 | -2 | -3
C/C(=N\NC1=N[C@H]2CS(=O)(=O)C[C@H]2S1)c1ccccc1 | 5 | -8 | 3 | -2 | -1
COc1ccc(NC(=O)c2cccnc2Sc2ccccc2)c(OC)c1 | -5 | 14 | -7 | 0 | 2
CCn1c(COc2cc(C)ccc2C(C)C)nnc1SCC(=O)Nc1nccs1 | -2 | -1 | -7 | 11* | -1
COC(=O)c1cncc(C)c1 | -11 | 1 | 4 | -3 | -3
Cc1cc(C)n2c(=S)[nH]nc2n1 | 40* | 15 | 30 | -4 | 13
CNC(=O)c1nnn(Cc2ccccc2)c1NC(=O)C(F)(F)F | -15 | -7 | 77* | -1 | -3
SMILES | p47phox inh | eIF4E-4G inh | 14-3-3 Bad inh | Wee1 stabilizer | RBBP9 inhibitor
CCOC(=O)C(=O)NNc1ccc(F)cc1 | -1 | 31* | 1 | -2 | 5
COc1cc(NCc2ccccc2O)c2ncccc2c1 | 4 | 2 | -2 | 3 | -7
Cc1cc(=O)n2ccsc2n1 | 1 | -2 | -6 | -3 | -12
Cc1ccc(NC(=O)Nc2cnccn2)cc1C | -7 | 2 | -6 | -2 | -6
COc1ccc(N(Cc2cc3cc(OC)ccc3[nH]c2=O)C(=O)C2CCCO2)cc1 (stereo unspecified) | -12 | -6 | -10 | 0 | 1
CC(=O)NS(=O)(=O)c1ccc(NC(=O)COc2ccc(C(=O)c3ccccc3)cc2)cc1 | 1 | 1 | 9 | 10* | -5
CC(C)(C)OC(=O)N1CCC(C(=O)N[C@@H](Cc2ccccc2)C(=O)O)(c2ccccc2)CC1 | 9 | 5 | 5 | 1 | -4
COCCN1C(=O)c2oc3cc(C)c(C)cc3c(=O)c2C1c1ccc(O)cc1 (stereo unspecified) | . | . | . | 9.1* | -2
Cc1cc(C)c2c(N)c(C(=O)c3ccccc3)oc2n1 | -3 | 7 | -1 | 1 | -8
Cc1ccc(NC(=O)CN2C(=O)/C(=C3\SC(=S)N(C4CCS(=O)(=O)C4)C3=O)c3ccccc32)cc1 (stereo unspecified) | 76* | 1 | 93*[fluorescence artefact?] | 1 | -4
NC(=O)[C@H]1CC2(CC(c3cccc(NC(=O)CC(c4ccccc4)c4ccccc4)c3)=NO2)CN1C(=O)C(c1ccccc1)c1ccccc1 (stereo partly specified) | -17 | -7 | -1 | . | .
CCOC(=O)c1cc(-c2ccccc2)sc1NC(=O)CC(C)C | -3 | 6 | 74* | 1 | -8
CN(CC(=O)Nc1cccc(F)c1)CC(=O)Nc1cccc(S(N)(=O)=O)c1 | 0 | -16 | -1 | 0 | -3
CCOc1cc(CN2CCN(C(=O)c3ccco3)CC2)ccc1OC | -8 | 7 | 61 | 7 | -8
Cc1n[nH]c(=S)n(NC(=O)/C=C/C(=O)Nn2c(=S)[nH]nc(C)c2=O)c1=O | -2 | 5 | 85* | -2 | 2
Cc1cc(-c2ccccc2)nc2oc(C(=O)NN)c(N)c12 | 47* | -4 | 0 | 2 | 11
Cc1cc(=O)oc2cc(OCC(=O)c3ccc4c(c3)NC(=O)CO4)ccc12 | 37* | 13 | 71* | -2 | -3
CC(C)(C)c1ccc(/C=N/NC(=S)Nc2cccnc2)cc1 | 1 | -1 | -15 | -1 | -6
CCOCCCNC(=O)/C=C1\Sc2ccccc2N(Cc2ccccc2F)C1=O | -6 | -2 | -10 | 1 | -9
Cc1c(Cl)cnc(NC(=O)COC(=O)c2ccc3ncsc3c2)c1Cl | -35 | 5 | 70* | 0 | -6
CCCn1c(C)cc(-c2csc(N)n2)c1C | -12 | -2 | 74* | -1 | -5
CCC(=O)NCC(c1cccs1)N1CCOCC1 (stereo unspecified) | 1 | 5 | 85* | -1 | -4
O=C(c1ccc(NC(=S)NCc2ccco2)cc1)N1CCCCC1 | 2 | -1 | -12 | 7 | 7
N#CC(c1ccccc1)(c1ncc(C(F)(F)F)cc1Cl)N1CCOCC1 (stereo unspecified) | 42* | -9 | -2 | -3 | -7
